Laboratory results published in ChEMBL document CHEMBL1687824, “Overexpression of patA and patB, which encode ABC transporters, is associated with fluoroquinolone resistance in clinical isolates of Streptococcus pneumoniae” (2011).
Values after ≈ are worked out from the molar mass of the structure shown.

Assays:
Streptococcus pneumoniae [1] = test: Antibacterial activity against Streptococcus pneumoniae M315 overexpressing patA, patB and inactivated patA with single mutation by standardized agar doubling dilution method; assay type: functional
In short: (§1)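 MICs determined by BSAC standardized agar doubling dilution. Strains were grown in brain heart infusion broth for 24 h at 37°C in 5% CO2. Inhibitor arms had reserpine at 20 μg/ml or sodium orthovanadate at 50 μM in the agar. Mutants were made by transforming magellan2 insertion amplimers into clinical isolates and selecting on spectinomycin 100 mg/liter, with a no-DNA spontaneous-mutation control.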

Streptococcus pneumoniae [2] = test: Antibacterial activity against Streptococcus pneumoniae M314 overexpressing patA, patB and inactivated patA with single mutation by standardized agar doubling dilution method in presence of 50 uM sodium orthovanadate efflux pump inhibitor; assay type: functional; in short: as §1
Streptococcus pneumoniae [3] = test: Antibacterial activity against dye-resistant Streptococcus pneumoniae M46 DR overexpressing patA, patB by standardized agar doubling dilution method in presence of 20 ug/ml reserpine efflux pump inhibitor; assay type: functional
In short: (§2)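 MICs were determined by BSAC agar doubling dilution in the presence of reserpine at 20 μg/ml. Strains were grown in BHI broth for 24 h at 37°C in 5% CO2, with R6 as control. Synergy was defined as an MIC drop of ≥2 dilutions with the inhibitor.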

Streptococcus pneumoniae [4] = test: Antibacterial activity against wild type Streptococcus pneumoniae R6 by standardized agar doubling dilution method in presence of 20 ug/ml reserpine efflux pump inhibitor; assay type: functional
In short: (§3)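 MIC by agar doubling dilution following BSAC guidelines. Strains grown in brain heart infusion broth 24 h at 37°C in 5% CO2. Where an efflux pump inhibitor applies, MIC redetermined with reserpine at 20 μg/ml or sodium orthovanadate at 50 μM. Synergy taken as a fall in MIC of ≥2 dilutions with inhibitor present. Dye resistance defined relative to R6 (both dyes ≥2 dilutions higher).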

Streptococcus pneumoniae [5] = test: Antibacterial activity against dye-resistant Streptococcus pneumoniae M46 DR overexpressing patA, patB by standardized agar doubling dilution method in presence of 50 uM sodium orthovanadate efflux pump inhibitor; assay type: functional
In short: (§4)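 MICs were determined by BSAC agar doubling dilution in the presence of sodium orthovanadate at 50 μM. Cultures were grown in BHI broth for 24 h at 37°C in 5% CO2, with R6 as control. Synergy was defined as an MIC reduction of ≥2 dilutions with the inhibitor present.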

Streptococcus pneumoniae [6] = test: Antibacterial activity against wild type Streptococcus pneumoniae M4 NCTC 7465 type 1 by standardized agar doubling dilution method in presence of 20 ug/ml reserpine efflux pump inhibitor; assay type: functional; in short: as §3
Streptococcus pneumoniae [7] = test: Antibacterial activity against Streptococcus pneumoniae M302 overexpressing patA, patB and inactivated patA with single mutation by standardized agar doubling dilution method in presence of 50 uM sodium orthovanadate efflux pump inhibitor; assay type: functional; in short: as §1
Streptococcus pneumoniae [8] = test: Antibacterial activity against wild type Streptococcus pneumoniae M3 NCTC 7466 type 2 by standardized agar doubling dilution method in presence of 20 ug/ml reserpine efflux pump inhibitor; assay type: functional; in short: as §3
Streptococcus pneumoniae [9] = test: Antibacterial activity against dye-resistant Streptococcus pneumoniae M55 DR overexpressing patA, patB by standardized agar doubling dilution method in presence of 20 ug/ml reserpine efflux pump inhibitor; assay type: functional; in short: as §3
Streptococcus pneumoniae [10] = test: Antibacterial activity against Streptococcus pneumoniae M86B overexpressing patA, patB and inactivated patB with single mutation by standardized agar doubling dilution method in presence of 20 ug/ml reserpine efflux pump inhibitor; assay type: functional; in short: as §2
Streptococcus pneumoniae [11] = test: Antibacterial activity against fluoroquinolone, dye-susceptible Streptococcus pneumoniae M295 S overexpressing patA, patB by standardized agar doubling dilution method in presence of 20 ug/ml reserpine efflux pump inhibitor; assay type: functional; in short: as §3
Streptococcus pneumoniae [12] = test: Antibacterial activity against fluoroquinolone-resistant Streptococcus pneumoniae M100 FQ-R overexpressing patA, patB by standardized agar doubling dilution method in presence of 50 uM sodium orthovanadate efflux pump inhibitor; assay type: functional
In short: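 MIC by agar doubling dilution per BSAC guidelines; strains pregrown in brain heart infusion broth 24 h, 37°C, 5% CO2. MICs measured alone and with efflux pump inhibitors reserpine (20 μg/ml) or sodium orthovanadate (50 μM); synergy defined as ≥2-dilution MIC reduction in presence of inhibitor.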

Streptococcus pneumoniae [13] = test: Antibacterial activity against wild-type Streptococcus pneumoniae R6 by standardized agar doubling dilution method in presence of 20 ug/ml reserpine efflux pump inhibitor
Streptococcus pneumoniae [14] = test: Antibacterial activity against fluoroquinolone, dye-resistant Streptococcus pneumoniae M296 overexpressing patA, patB by standardized agar doubling dilution method in presence of 20 ug/ml reserpine efflux pump inhibitor; assay type: functional; in short: as §3
Streptococcus pneumoniae [15] = test: Antibacterial activity against fluoroquinolone, dye-resistant Streptococcus pneumoniae M86 overexpressing patA, patB by standardized agar doubling dilution method in presence of 20 ug/ml reserpine efflux pump inhibitor; assay type: functional; in short: as §3
Streptococcus pneumoniae [16] = test: Antibacterial activity against Streptococcus pneumoniae M87A overexpressing patA, patB and inactivated patA with single mutation by standardized agar doubling dilution method; assay type: functional
In short: (§5)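 MICs were determined by agar doubling dilution following BSAC guidelines, with no efflux inhibitor. Strains were grown in brain heart infusion broth for 24 h at 37°C in 5% CO2. Species identity was confirmed by Gram stain, optochin sensitivity and capsule test. Control strain R6 was tested alongside.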

Streptococcus pneumoniae [17] = test: Antibacterial activity against Streptococcus pneumoniae M303 overexpressing patA, patB and inactivated patA with single mutation by standardized agar doubling dilution method in presence of 20 ug/ml reserpine efflux pump inhibitor; assay type: functional; in short: as §1
Streptococcus pneumoniae [18] = test: Antibacterial activity against Streptococcus pneumoniae M50B overexpressing patA, patB and inactivated patB with single mutation by standardized agar doubling dilution method in presence of 20 ug/ml reserpine efflux pump inhibitor; assay type: functional; in short: as §2
Streptococcus pneumoniae [19] = test: Antibacterial activity against Streptococcus pneumoniae M303 overexpressing patA, patB and inactivated patA with single mutation by standardized agar doubling dilution method in presence of 50 uM sodium orthovanadate efflux pump inhibitor; assay type: functional; in short: as §1
Streptococcus pneumoniae [20] = test: Antibacterial activity against Streptococcus pneumoniae M307 overexpressing patA, patB and inactivated patB with single mutation by standardized agar doubling dilution method; assay type: functional; in short: as §1
Streptococcus pneumoniae [21] = test: Antibacterial activity against Streptococcus pneumoniae M86A overexpressing patA, patB and inactivated patA with single mutation by standardized agar doubling dilution method in presence of 50 uM sodium orthovanadate efflux pump inhibitor; assay type: functional; in short: as §4
Streptococcus pneumoniae [22] = test: Antibacterial activity against wild type Streptococcus pneumoniae R6 by standardized agar doubling dilution method; assay type: functional; in short: as §3
Streptococcus pneumoniae [23] = test: Antibacterial activity against Streptococcus pneumoniae M86A overexpressing patA, patB and inactivated patA with single mutation by standardized agar doubling dilution method in presence of 20 ug/ml reserpine efflux pump inhibitor; assay type: functional; in short: as §2
Streptococcus pneumoniae [24] = test: Antibacterial activity against fluoroquinolone, dye-resistant Streptococcus pneumoniae M86 overexpressing patA, patB by standardized agar doubling dilution method in presence of 50 uM sodium orthovanadate efflux pump inhibitor; assay type: functional; in short: as §3
Streptococcus pneumoniae [25] = test: Antibacterial activity against Streptococcus pneumoniae M308 overexpressing patA, patB and inactivated patB with single mutation by standardized agar doubling dilution method; assay type: functional; in short: as §1
Streptococcus pneumoniae [26] = test: Antibacterial activity against fluoroquinolone, dye-resistant Streptococcus pneumoniae M74 overexpressing patA, patB by standardized agar doubling dilution method in presence of 20 ug/ml reserpine efflux pump inhibitor; assay type: functional; in short: as §3
Streptococcus pneumoniae [27] = test: Antibacterial activity against Streptococcus pneumoniae M86B overexpressing patA, patB and inactivated patB with single mutation by standardized agar doubling dilution method in presence of 50 uM sodium orthovanadate efflux pump inhibitor; assay type: functional; in short: as §4
Streptococcus pneumoniae [28] = test: Antibacterial activity against Streptococcus pneumoniae M316 overexpressing patA, patB and inactivated patA with single mutation by standardized agar doubling dilution method; assay type: functional; in short: as §5

Row | Compound | MIC (Streptococcus pneumoniae [1]) | MIC (Streptococcus pneumoniae [2]) | MIC (Streptococcus pneumoniae [7]) | MIC (Streptococcus pneumoniae [12]) | MIC (Streptococcus pneumoniae [16]) | MIC (Streptococcus pneumoniae [17]) | MIC (Streptococcus pneumoniae [18]) | MIC (Streptococcus pneumoniae [19]) | MIC (Streptococcus pneumoniae [20]) | MIC (Streptococcus pneumoniae [25]) | MIC (Streptococcus pneumoniae [26]) | MIC (Streptococcus pneumoniae [28]) | further results
1 | CC[n+]1c(-c2ccccc2)c2cc(N)ccc2c2ccc(N)cc21.[Br-] [HOMIDIUM BROMIDE] | 0.25 µg/mL | 0.5 µg/mL | 0.5 µg/mL | 1 µg/mL | 0.5 µg/mL | 0.5 µg/mL | 0.5 µg/mL | 1 µg/mL | 2 µg/mL | 0.25 µg/mL | 0.5 µg/mL | 0.25 µg/mL | MIC (Streptococcus pneumoniae [3]): 0.5 µg/mL; MIC (Streptococcus pneumoniae [4]): 0.3 µg/mL; MIC (Streptococcus pneumoniae [5]): 1 µg/mL; MIC (Streptococcus pneumoniae [6]): 0.3 µg/mL; MIC (Streptococcus pneumoniae [8]): 0.5 µg/mL; MIC (Streptococcus pneumoniae [9]): 0.5 µg/mL; MIC (Streptococcus pneumoniae [10]): 0.5 µg/mL; MIC (Streptococcus pneumoniae [11]): 0.25 µg/mL; MIC (Streptococcus pneumoniae [13]): 0.25 µg/mL; MIC (Streptococcus pneumoniae [14]): 0.5 µg/mL; MIC (Streptococcus pneumoniae [15]): 0.5 µg/mL; MIC (Streptococcus pneumoniae [21]): 0.5 µg/mL; MIC (Streptococcus pneumoniae [22]): 1 µg/mL; MIC (Streptococcus pneumoniae [23]): 0.5 µg/mL; MIC (Streptococcus pneumoniae [24]): 0.5 µg/mL; MIC (Streptococcus pneumoniae [27]): 0.5 µg/mL
2 | O=C(O)c1cn(C2CC2)c2cc(N3CCNCC3)c(F)cc2c1=O [CIPROFLOXACIN] | 2 µg/mL (≈ 6.04 µM) | 8 µg/mL | 4 µg/mL | 1 µg/mL | 8 µg/mL (≈ 24.1 µM) | 1 µg/mL | 4 µg/mL | 0.12 µg/mL | 8 µg/mL (≈ 24.1 µM) | 2 µg/mL (≈ 6.04 µM) | 32 µg/mL | 8 µg/mL (≈ 24.1 µM) | 
